We go through 20 compounds from ChEMBL document CHEMBL1127072, “Discovery and synthesis of methyl 2,5-dimethyl-4-[2- (phenylmethyl)benzoyl]-1H-pyrrole-3-carboxylate (FPL 64176) and analogues: the first examples of a new class of calcium channel activator” (J Med Chem, 1993).

Test [1] has as its system GH3. In words: Tested for the increase in [Ca2+] uptake into rat pituitary growth hormone3 (GH3) cells at 10 uM. In kind it is functional. The conditions noted are these: read-out: Inhibition. The essentials:
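Rat pituitary GH3 cells were depolarized with 50 mM K⁺ and ⁴⁵Ca²⁺ uptake was measured at a single 10 µM test concentration. Response is expressed relative to the maximal uptake produced by Bay K 8644.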

Test [2] is filed under the species Cavia porcellus. In words: Tested for the force increase in guinea pig atria at 10 uM. In kind it is functional. The method, boiled down: (§1)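 Guinea pig atria paced at 1 Hz, with developed tension recorded at a single test concentration (10, 30 or 100 µM). The increase is given as a percentage of the isoprenaline maximum.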
The species entered for test [3] is Cavia porcellus. In words: Tested for the force increase in guinea pig atria at 100 uM. In kind it is functional. As to conditions: read-out: Inhibition. The method, boiled down: as §1
The species named for test [4] is Cavia porcellus. Briefly: Tested for the force increase in guinea pig atria. In kind it is functional. The method, boiled down:
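Inotropic activity was measured on guinea pig atria paced at 1 Hz. EC50 is the concentration that raises developed tension to 50% of the isoprenaline maximum.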

The test system of test [5] is GH3. In words: Tested for the increase in [Ca2+] uptake into rat pituitary growth hormone3 (GH3) cells. Type of test: functional, cell-based. The method, boiled down:
(§2)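 ⁴⁵Ca²⁺ uptake into rat pituitary GH3 cells depolarized with 50 mM K⁺, used as the measure of channel activation. EC50 is the test concentration producing 50% of the maximal uptake obtained with Bay K 8644.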

The species entered for test [6] is Cavia porcellus. Briefly: Tested for the force increase in guinea pig atria at 30 uM. Type of test: functional. The method, boiled down:
as §1

The subject of test [7] is GH3. Briefly: Tested for the inhibition of [Ca2+] uptake into rat pituitary growth hormone3 (GH3) cells at 10 uM. In kind it is functional.
Test [8] relates to GH3. Briefly: Tested for the 50% of the maximal [Ca2+] uptake produced by Bay K 8644 at 10 uM in rats. In kind it is functional, Rattus norvegicus.
The species named for test [9] is Cavia porcellus. Briefly: Tested for the force value required to increase developed tension to 50% of the isoprenaline maximum at 0.3 uM. In kind it is functional.
Test [10] deals with GH3. In words: Tested for 45 [Ca2+] uptake in rat pituitary growth hormone3 (GH3) cells. In kind it is functional, cell-based. The essentials:
as §2

For test [11], the system named is GH3. In words: Tested for the 50% of the maximal [Ca2+] uptake produced by Bay K 8644 at 1 uM in rats. Type of test: functional, Rattus norvegicus.
The species named for test [12] is Cavia porcellus. Briefly: Tested for the force value required to increase developed tension to 50% of the isoprenaline maximum at 10 uM. Type of test: functional.

One may read the inhibition as the drop in the measured response relative to a control, in per cent. Higher therefore signals a response far below the control. As for `COC(=O)c1c(C)[nH]c(C)c1C(=O)c1ccc(Cl)cc1Cl`, the Ca2+ uptake increase (% of Bay K 8644 maximum) at 10 µM in the test with GH3 [1] was found to be 0%. The compound also had an inhibition at 10 µM in the test listed under Cavia porcellus [2] of 40%.
Consider `COC(=O)c1c(C)[nH]c(C)c1C(=O)c1ccccc1[N+](=O)[O-]`, for which the Ca2+ uptake increase (% of Bay K 8644 maximum) at 10 µM in the test with GH3 [1] is 0%. The Atrial force increase (% of isoprenaline maximum) at 100 µM in the test listed under Cavia porcellus [3] is 17%.
On the same counts, the results for `COC(=O)c1ccccc1C(=O)c1c(C)[nH]c(C)c1C(=O)OC` are 0% and 16%.
By EC50 is commonly meant the concentration that produces a half-maximal response. High values mean a less potent agent, low ones a more potent agent. `COC(=O)c1c(C(=O)c2ccccc2Cc2ccccc2)c[nH]c1C`: the EC50 in the test listed under Cavia porcellus [4] amounted to 0.46 µM; in the test on GH3 [5], 0.42 µM.
Turning to `COC(=O)c1c[nH]cc1C(=O)c1ccccc1Cc1ccccc1`, the EC50 in the test filed under Cavia porcellus [4] is 2.1 µM; in the test with GH3 [5], 6.2 µM.
The compound `COC(=O)c1c(C)[nH]c(C)c1C(=O)c1cccc(Cl)c1Cl` had an inhibition at 30 µM in the test filed under Cavia porcellus [6] of 18%. For the same compound, testing at 10 µM with GH3 [7] gave an inhibition of 0%.
`COC(=O)c1c[nH]c(C)c1C(=O)c1ccccc1Cc1ccccc1`: the half-maximal effective concentration (EC50) in the test listed under Cavia porcellus [4] was 0.144 µM; in the test on GH3 [5] it was 0.089 µM.
On the same counts, the results for `COC(=O)c1c(C)[nH]c(C)c1C(=O)c1ccccc1` are 21.9 µM and 5.4 µM.
On the same counts, the results for `COC(=O)c1c(C)[nH]c(C)c1C(=O)c1ccccc1C` are 9.47 µM and 3.6 µM.
Consider `COC(=O)c1c(C)[nH]c(C)c1C(=O)c1cc(Cl)ccc1Cl`, for which the EC50 in the test listed under Cavia porcellus [4] came to 3.98 µM; in the test on GH3 [5], 0.6 µM.
Taken in the same sequence, the figures for `COC(=O)c1c(C)[nH]c(C)c1C(=O)c1ccccc1OC(=O)c1ccccc1O` were 3.8 µM and 0.5 µM.
Taken in the same sequence, the figures for `COC(=O)c1c(C)[nH]c(C)c1C(=O)c1ccccc1C(F)(F)F` were 4.84 µM and 4.3 µM.
With `COC(=O)c1c(C)[nH]c(C)c1C(=O)c1c(Cl)cccc1Cl`, in the test with GH3 [1], the Ca2+ uptake increase (% of Bay K 8644 maximum) at 10 µM turned out to be 0%. Besides, the Atrial force increase (% of isoprenaline maximum) at 100 µM in the test listed under Cavia porcellus [3] worked out at 0%.
Turning to `COC(=O)c1c(C)[nH]c(C)c1C(=O)c1ccccc1F`, the EC50 in the test filed under Cavia porcellus [4] is 70 µM; with GH3 [5], 1.3 µM.
On to `COC(=O)c1c(C)[nH]c(C)c1C(=O)c1ccccc1Br`, for which the half-maximal effective concentration (EC50) in the test filed under Cavia porcellus [4] amounted to 8.95 µM; with GH3 [5], 2.4 µM.
On the same counts, the results for `COC(=O)c1c(C)[nH]c(C)c1C(=O)c1ccccc1Cl` are 14 µM and 3.3 µM.
As for `COC(=O)c1c(C)[nH]c(C)c1C(=O)c1ccccc1Cc1ccccc1`, the 50% effective concentration (EC50) came out at 0.049 µM in the test listed under Cavia porcellus [4] and 0.016 µM in the test with GH3 [10]. Besides, the figures for the Max in the test on GH3 [8] and in the test filed under Cavia porcellus [9] were 383% and 105%, respectively.
As for `COC(=O)c1c(C)[nH]c(C)c1C(=O)c1ccccc1OC`, the Ca2+ uptake increase (% of Bay K 8644 maximum) at 10 µM with GH3 [1] turned out to be 0%. Also, in the test listed under Cavia porcellus [3], the Atrial force increase (% of isoprenaline maximum) at 100 µM was 44%.
Take `COC(=O)c1c(C)[nH]c(C)c1C(=O)c1ccccc1I`: the EC50 was 5.9 µM in the test listed under Cavia porcellus [4] and 3.4 µM in the test on GH3 [5].
With `COC(=O)C1=C(C)NC(C)=C([N+](=O)[O-])C1c1ccccc1C(F)(F)F` (centres undefined), the EC50 in the test listed under Cavia porcellus [4] amounted to 1.95 µM; with GH3 [10] it was 0.015 µM. The Max in the test with GH3 [11] is 100%; in the test filed under Cavia porcellus [12] it was 61%.
